Screens deposited in PubChem by several laboratories.
The list is not random: actives were taken first. Their share in the collection is about 12%.
WT yeast gro inh = growth inhibition of WT yeast, mitochondrial fusion screen | mitochondrial fusion phenotypic screen, WT strain | inhibition, % at 10 µM | hit rate 2.1% among 190,000 | AID 1362; in the data active means inhibition above about 58%; tested in S. cerevisiae
ABCG2 block = blocks JC-1 efflux by human ABCG2 transporter | AID 1325 | inhibition, % at 6.6 µM | IgMXP3 cells, flow cytometry | Q9UNQ0 | hit rate 0.1% among 190,000;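 active means inhibition above 80%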
Target sequence (Q9UNQ0 whole entry, looked up): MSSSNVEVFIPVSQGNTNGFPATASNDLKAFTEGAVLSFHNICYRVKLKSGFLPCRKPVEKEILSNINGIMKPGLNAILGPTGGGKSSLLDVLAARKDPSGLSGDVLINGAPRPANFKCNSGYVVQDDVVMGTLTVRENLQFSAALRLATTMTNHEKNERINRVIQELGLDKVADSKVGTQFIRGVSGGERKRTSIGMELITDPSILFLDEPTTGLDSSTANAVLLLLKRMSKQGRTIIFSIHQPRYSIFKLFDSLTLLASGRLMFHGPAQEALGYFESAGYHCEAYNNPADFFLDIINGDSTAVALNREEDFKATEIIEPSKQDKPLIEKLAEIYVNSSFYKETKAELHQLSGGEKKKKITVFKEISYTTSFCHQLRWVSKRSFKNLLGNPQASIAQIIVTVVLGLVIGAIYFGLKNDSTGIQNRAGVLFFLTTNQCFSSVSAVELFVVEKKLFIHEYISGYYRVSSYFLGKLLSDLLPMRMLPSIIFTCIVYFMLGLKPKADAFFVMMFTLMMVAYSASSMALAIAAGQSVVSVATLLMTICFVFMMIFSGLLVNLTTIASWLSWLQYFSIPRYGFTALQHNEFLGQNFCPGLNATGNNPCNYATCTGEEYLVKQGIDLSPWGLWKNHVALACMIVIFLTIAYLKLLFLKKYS
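Test system: IgMXP3 (ABCG2) plus far-red-tagged CCRF-Adr (ABCB1) cells / Amount: 3 million cells/mL in well / Reagent: JC-1 transporter substrate / Timing: 10 min compound exposure, 25 °C / Signal: flow cytometry, 530 nm JC-1 signal / Read-out: percent efflux inhibition, scaled nicardipine 100% to DMSO 0% / Benchmarks: nicardipine as high control, DMSO as low control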
ABCB1 block = inhibitors of human ABCB1 transporter, ABCG2 counter-screen; CCRF-Adr cells, JC-1 efflux, flow cytometry; inhibition, % at 6.6 µM; hit rate 0.067% among 190,000; in the data active means inhibition above about 40%;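 further: higher value means more JC-1 retained so stronger ABCB1 efflux block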
L major viab = reduces viability of Leishmania major promastigotes; resazurin fluorescence viability; inhibition, % at 10 µM; hit rate 9% among 200,000; AID 1063; in the data active means inhibition above about 50%;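 further: promastigotes grown with compound for 44 hours at 28 °C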
RAM inhibit = inhibitors of the yeast RAM network. S. cerevisiae dse1pr::URA3 reporter, 5-FOA growth OD615, 2 d; analog-sensitive cbk1-as2 kinase mutant strain. inhibition, % at 50 µM. hit rate 1.8% among 190,000. AID 868;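 active means inhibition above a set limit, 3 SD over mean compound inhibition, cut at about 8.4% in these data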;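 further: inhibition rescues growth on 5-FOA so higher OD means more RAM inhibition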
Each line names hits and unclear results; the compound was inactive in the other large screens.

Cc1nc(N2CCC(C)CC2)c2c(C)c(C(=O)Nc3ccc(C)c(F)c3)sc2n1	none
CC(NC(=O)c1ccccc1)C(=O)N/N=C/c1cccc([N+](=O)[O-])c1 (configuration not stated)	none
Cc1ccc(N2CCOCC2)c2c1C(=O)c1ccccc1C2=O	none
CCOC(=O)N1CCC(n2c(SCC(=O)N3CCCC3)nc3ccccc3c2=O)CC1	none
CNC(=O)c1sc(-c2ccccc2)nc1C	none
CC1CCCC(C)N1C(=O)c1cc(-c2ccc(Cl)c(Cl)c2)on1 (configuration not stated)	RAM inhibit 11
Cc1ccc(-n2cc(CN3CCC(CO)(Cc4cccc(C(F)(F)F)c4)CC3)cn2)cc1	WT yeast gro inh 93, L major viab 99
CSc1cccc(NC(=O)CSc2ccc(Cl)cc2)c1	L major viab 54
CCOC(=O)c1sc(Nc2nc3ccc(OC)cc3s2)cc1C	none
CC(C)Nc1nc(Oc2ccc(Cl)cc2Cl)cc(C(F)(F)F)n1	none
CCOc1ccc(Nc2nc(N3CCCCC3)nc(N3CCCCC3)n2)cc1	WT yeast gro inh 61, L major viab 59
COC(=O)CNC(c1ccccc1)c1cc(Br)ccc1NC(=O)CCN1CCOCC1 (configuration not stated)	L major viab 99.8
O=C1NC(=NCc2ccccc2)S/C1=C/c1ccc(O)cc1	L major viab 63.1
CC1CCCCN1CCNC(=O)c1ccc2c(=O)n(CCc3ccccc3)c(=O)[nH]c2c1 (configuration not stated)	L major viab 62.9
COc1cccc(C(C(=O)NC2CCCC2)N(CC2CCCO2)C(=O)Cc2cccs2)c1 (configuration not stated)	none
COC(=O)c1cc(Br)c(=O)n(-c2cc(C)on2)c1	none
Cc1cc(C)n(-c2ccc(C(=O)OCC(=O)Nc3cc(Cl)ccc3[N+](=O)[O-])cc2)n1	L major viab 59.0
CCC(=O)N1CCN(c2ccc(NC(=O)c3cc4ccccc4o3)cc2Cl)CC1	none
N=c1occ(C(=O)c2cc(F)ccc2O)cc1C(=O)NC1CCCCC1	L major viab 70
Cc1cc(C)nc(NC2=NCC(=O)N2c2cc(Cl)cc(Cl)c2)n1	none
COc1cc2c(cc1NC(=O)C(C)NCc1ccccc1)oc1ccccc12 (configuration not stated)	WT yeast gro inh 68
CCOC(=O)CN1C(=O)S/C(=C/c2ccc(O)c([N+](=O)[O-])c2)C1=O	L major viab 52
COc1ccc(C(=O)Nc2ccc(/C(C)=N/NC(=O)c3ccccc3O)cc2)cc1OC	none
CCCOc1cc(CC(=O)NCc2ccco2)ccc1OC	none
COc1ccc(CCN2C(=O)CS/C2=N\NC(=O)c2cccs2)cc1OC	none
CCCCn1cnc2sc(-c3ccccc3)cc2c1=O	none
CCOc1ccc(N(CC(=O)NCC2CCCO2)C(=O)CCC(=O)Nc2ccccn2)cc1 (configuration not stated)	none
Cc1ncc(CO)c(/C=N/NC(=O)c2ccc(Br)cc2)c1O	L major viab 98
COC(=O)c1cc(=O)n(Cc2ccco2)c(=Nc2ccc(F)cc2)s1	L major viab 95.6
COc1cccc2c1C(=O)c1c(O)c3c(c(O)c1C2=O)C[C@@](O)(C(=O)CO)C[C@@H]3O[C@H]1C[C@H](N)[C@H](O)[C@H](C)O1	WT yeast gro inh 59, L major viab 100 (no result: ABCG2 block, ABCB1 block)
O=c1oc2cc(OCc3ccc(C(F)(F)F)cc3)ccc2cc1-c1ccccn1	none
CCN1C(=O)/C(=C\c2nc3ccccc3c(=O)n2CC)c2ccccc21	L major viab 95.7
COc1cc(OC)cc(C(=O)N[C@H](C(=O)OCC(=O)Nc2ccc(C(C)C)cc2)C(C)C)c1	RAM inhibit 8.5
COc1ccc(C2=Nn3c(nnc3-c3ccc(OC)cc3)SC2)cc1	L major viab 61
Cc1ccc2cc(CN(CCCN(C)C)C(=S)NCc3ccccc3)c(=O)[nH]c2c1C	L major viab 95
CNC(=S)N/N=C/C1=CCC2CC1C2(C)C (configuration not stated)	L major viab 97.4
CCCn1cc(CN2CCCC(C(=O)c3cccc(OC(C)C)c3)C2)c(C)n1 (configuration not stated)	L major viab 73.8
COc1ccc([C@H]2[C@H](C(=O)OC(C)(C)C)N3N=Cc4ccccc4C3C23C(=O)c2ccccc2C3=O)cc1OC (some centres not stated)	none
CCc1ccc(-n2cccc2/C=C2/C(=N)N3C(=NC2=O)SN=C3S(C)(=O)=O)cc1	RAM inhibit 11
O=C(c1ccccc1)[C@@H]1[C@@H](C(=O)c2ccc(F)cc2)[C@@]2(C(=O)Nc3ccccc32)[C@H]2c3ccccc3C=CN12	L major viab 74.2
O=C(N=Nc1c(O)[nH]c2ccc(Cl)cc12)c1cc(-c2cccs2)nc2ccccc12	L major viab 52
COc1cnc(-c2ccccn2)nc1NC(C)C	L major viab 100
COc1cc([N+](=O)[O-])ccc1NC(=O)COC(=O)C=C(C)C	none
Cc1oc(-c2ccccc2)cc1C(=O)Nc1cccc(/C=C\C(=O)O)c1	RAM inhibit 8.5
CCN(Cc1ccncc1)C(=O)c1cc(Br)cc(Br)c1O	none
Cc1ccc(/C([O-])=C(/C(=S)NCc2ccc3c(c2)OCO3)[n+]2ccc(N(C)C)cc2)c(C)c1	none
CCOc1cc(/C=C2\SC(=O)N=C2N)ccc1O	none
O=[N+]([O-])c1ccc2nc(-[n+]3c(-c4ccccc4)cc(-c4ccccc4)cc3-c3ccccc3)[nH]c2c1	L major viab 89
COc1ccc(CNc2ccc3c(c2)ncn3-c2ccccc2OC)cc1	L major viab 100
CCOC(=O)C1CCCN(C2CCN(Cc3nc(-c4ccccc4)no3)CC2)C1 (configuration not stated)	L major viab 73
CN(Cc1nc(-c2cccs2)no1)CC(O)c1ccccc1 (configuration not stated)	none
CC(C)Cc1cc(CN2CCC(CO)(Cc3cccc(C(F)(F)F)c3)CC2)[nH]n1	L major viab 85
CCCCCCc1nc2ccccc2c(=O)n1NC(=O)c1c(O)c2c(n(CC(C)C)c1=O)CCCC2	L major viab 54
O=C1c2[nH]nc(-c3ccccc3O)c2C(c2cccc(Cl)c2)N1CC1CCCO1 (configuration not stated)	none
COc1cc(OC)c(-c2nnc(-c3ccc(OC)c(OC)c3OC)o2)cc1OC	L major viab 56.2
CCOC(=O)c1c(-c2ccc(C)cc2)csc1NC1=NS(=O)(=O)c2ccccc21	none
CN(C)S(=O)(=O)N1CCc2ccccc21	none
O=C(Nc1cccc(O)c1)c1ccc(Br)cc1	none
Clc1ccc(C2=Nn3c(nnc3-c3cc(-c4ccccc4)n[nH]3)SC2)cc1	WT yeast gro inh 97, RAM inhibit 9.1
Cc1ccc(Sc2ncccc2COC(=O)Nc2c(C)cccc2C)cc1	none
CN(C)S(=O)(=O)c1ccc(Oc2ccccc2)cc1	L major viab 97.7
CCOC(=O)c1cc(C(C)=O)n2ccccc12	none
CCC(=O)NC(c1ccc(N(C)C)cc1)c1c(O)ccc2ccccc12 (configuration not stated)	L major viab 100
Cc1nnc(SCC(=O)c2cc(C)n(-c3ccc4c(c3)OCO4)c2C)s1	L major viab 60.8
